Test results taken from ChEMBL document CHEMBL2176871, “Development of ligands at γ-aminobutyrric acid type A (GABAA) receptor subtype as new agents for pain relief” (Bioorg Med Chem, 2011).
The source made the active and inactive calls.

Columns and labels:
Mus musculus [1] = experiment: Antihyperalgesic activity Swiss albino mouse […] assessed as licking latency time at 30 mg/kg, po after 60 mins by hot plate test (reference value: 17.4 +/- 1.2 secs); assay type: functional
Procedure, shortened: (§1)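 Hot plate at 52.5 ± 0.1 °C in non-diabetic male Swiss mice. Latency to licking of fore or hind paws was timed before dosing and every 15 min up to 60 min after oral dosing. Mice with pretest latencies below 12 s or above 18 s were excluded. Cut-off was 45 s.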

Mus musculus [2] = experiment: Antihyperalgesic activity against streptozotocin-induced hyperalgesia in Swiss albino mouse […] assessed as licking latency time at 30 mg/kg, po after 60 mins by hot plate test (reference value: 10.6 +/- 0.7 secs); assay type: functional
Mus musculus [3] = experiment: Antihyperalgesic activity against streptozotocin-induced hyperalgesia in Swiss albino mouse […] assessed as licking latency time at 30 mg/kg, po after 15 mins by hot plate test (reference value: 10.6 +/- 0.7 secs); assay type: functional
Rattus norvegicus [4] = experiment: Toxicity in Sprague-Dawley rat mononeuropathy pain model assessed as effect on contralateral paw pressure at 100 mg/kg, po after 30 mins by paw pressure test; assay type: organism-based; parameters: dose 100 mg/kg, route oral; settings: in vivo, 0.5 h
Procedure, shortened: (§2)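 Same sciatic-ligation rat model, 14 days after surgery. Threshold measured on the non-operated contralateral hind paw by analgesimeter at 32 g/s; first-struggle endpoint; 250 g cut-off; pretest rats outside 40–75 g rejected. Compound given po in 10 ml/kg; readings at 15, 30 and 45 min.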

Mus musculus [5] = experiment: Analgesic activity in Swiss albino mouse abdominal constriction model assessed as decrease in number of acetic acid-induced writhing at 30 to 60 mg/kg, po after 30 mins; assay type: functional, organism-based; settings: Abdomen
Procedure, shortened: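 Male Swiss albino mice (23–30 g). Compounds given po in 1% CMC vehicle 30 min before the test. Acetic acid 0.6% injected i.p. at 10 ml/kg. Stretching movements were counted for 10 min, starting 5 min after the acetic acid injection. 8–15 mice per group.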

Rattus norvegicus [6] = experiment: Toxicity in Sprague-Dawley rat mononeuropathy pain model assessed as effect on contralateral paw pressure at 100 mg/kg, po after 15 mins by paw pressure test; assay type: organism-based; parameters: dose 100 mg/kg, route oral; settings: in vivo, 0.25 h; procedure, shortened: as §2
Rattus norvegicus [7] = experiment: Toxicity in Sprague-Dawley rat mononeuropathy pain model assessed as effect on contralateral paw pressure at 30 mg/kg, po after 30 mins by paw pressure test; assay type: organism-based; parameters: dose 30 mg/kg, route oral; settings: in vivo, 0.5 h; procedure, shortened: as §2
Mus musculus [8] = experiment: Antihyperalgesic activity against streptozotocin-induced hyperalgesia in Swiss albino mouse […] assessed as licking latency time at 30 mg/kg, po after 45 mins by hot plate test (reference value: 10.6 +/- 0.7 secs); assay type: functional
Mus musculus [9] = experiment: Anticonvulsant activity in Swiss albino mouse […] assessed as protection against intraperitoneally administered pentylenetetrazol-induced seizures at 30 mg/kg, po after 30 mins; assay type: functional
Procedure, shortened: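 Male Swiss albino mice. Compounds given po and PTZ 90 mg/kg injected 30 min later; PTZ was dissolved in 0.9% NaCl saline. Clonic generalized convulsions were recorded over 30 min. Each value is the mean of 10 mice. The methods give the PTZ route as s.c. and the table footnote gives it as ip.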

Mus musculus [10] = experiment: Antihyperalgesic activity Swiss albino mouse […] assessed as licking latency time at 30 mg/kg, po after 30 mins by hot plate test (reference value: 17.4 +/- 1.2 secs); assay type: functional; procedure, shortened: as §1
Rattus norvegicus [11] = experiment: Antinociceptive activity in Sprague-Dawley rat mononeuropathy pain model assessed as increase in injured paw pressure at 30 mg/kg, po after 15 mins by paw pressure test relative to non-treated control; assay type: functional
Procedure, shortened: (§3)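 Chronic constriction injury: loose ligatures placed on the common sciatic nerve under chloral hydrate; contralateral sham dissection. Tested 14 days after surgery. Paw pressure applied at 32 g/s; threshold taken as the force causing the first struggle; cut-off 250 g; pretest outliers (<40 g or >75 g) excluded. Oral dosing in 10 ml/kg; read at 15, 30 and 45 min; compared with a CMC-treated group.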

Rattus norvegicus [12] = experiment: Toxicity in Sprague-Dawley rat mononeuropathy pain model assessed as effect on contralateral paw pressure at 30 mg/kg, po after 15 mins by paw pressure test; assay type: organism-based; parameters: dose 30 mg/kg, route oral; settings: in vivo, 0.25 h; procedure, shortened: as §2
Bos taurus = species on record: Bos taurus; experiment: Displacement of [3H]Ro151788 from GABA(A)/BzR in bovine cerebral cortex membrane at 10 uM; assay type: cell membranes
Procedure, shortened: (§4)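 Bovine cerebral cortex membranes in 50 mM Tris-citrate pH 7.4; [3H]flumazenil displacement. Compounds first tested at a fixed 10 µM; Ki determined only when inhibition exceeded 80%, using at least six concentrations. Five experiments run in triplicate; IC50 obtained by iterative curve fitting and converted to Ki with the Cheng–Prusoff equation.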

Rattus norvegicus [13] = experiment: Antinociceptive activity in Sprague-Dawley rat mononeuropathy pain model assessed as increase in injured paw pressure at 30 mg/kg, po after 45 mins by paw pressure test relative to non-treated control; assay type: functional; procedure, shortened: as §3
Rattus norvegicus [14] = experiment: Antinociceptive activity in Sprague-Dawley rat mononeuropathy pain model assessed as increase in injured paw pressure at 100 mg/kg, po after 45 mins by paw pressure test relative to non-treated control; assay type: functional; procedure, shortened: as §3
Rattus norvegicus [15] = experiment: Antinociceptive activity in Sprague-Dawley rat mononeuropathy pain model assessed as increase in injured paw pressure at 100 mg/kg, po after 15 mins by paw pressure test relative to non-treated control; assay type: functional; procedure, shortened: as §3
Rattus norvegicus [16] = experiment: Toxicity in Sprague-Dawley rat mononeuropathy pain model assessed as effect on contralateral paw pressure at 100 mg/kg, po after 45 mins by paw pressure test; assay type: organism-based; parameters: dose 100 mg/kg, route oral; settings: in vivo, 0.75 h; procedure, shortened: as §2
Mus musculus [17] = experiment: Antihyperalgesic activity Swiss albino mouse […] assessed as licking latency time at 30 mg/kg, po after 45 mins by hot plate test (reference value: 17.4 +/- 1.2 secs); assay type: functional; procedure, shortened: as §1
Mus musculus [18] = experiment: Anxiolytic-like activity in Swiss albino mouse at 30 mg/kg, po after 30 mins by light/dark box test; assay type: functional, organism-based; parameters: dose 30 mg/kg
Procedure, shortened: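 Male Swiss mice tested in a two-compartment light/dark box. Transfers between compartments and time spent in the lit side recorded. Compound given po 30 min before testing, in 10 ml/kg; flumazenil given i.p. for antagonism; 8 mice per group.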

Rattus norvegicus [19] = experiment: Toxicity in Sprague-Dawley rat mononeuropathy pain model assessed as effect on contralateral paw pressure at 30 mg/kg, po after 45 mins by paw pressure test; assay type: organism-based; parameters: dose 30 mg/kg, route oral; settings: in vivo, 0.75 h; procedure, shortened: as §2
Rattus norvegicus [20] = experiment: Antinociceptive activity in Sprague-Dawley rat mononeuropathy pain model assessed as increase in injured paw pressure at 100 mg/kg, po after 30 mins by paw pressure test relative to non-treated control; assay type: functional; procedure, shortened: as §3
Mus musculus [21] = experiment: Antihyperalgesic activity Swiss albino mouse […] assessed as licking latency time at 30 mg/kg, po after 15 mins by hot plate test (reference value: 17.4 +/- 1.2 secs); assay type: functional; procedure, shortened: as §1
Mus musculus [22] = experiment: Antihyperalgesic activity against streptozotocin-induced hyperalgesia in Swiss albino mouse […] assessed as licking latency time at 30 mg/kg, po after 30 mins by hot plate test (reference value: 10.6 +/- 0.7 secs); assay type: functional
Rattus norvegicus [23] = experiment: Antinociceptive activity in Sprague-Dawley rat mononeuropathy pain model assessed as increase in injured paw pressure at 30 mg/kg, po after 30 mins by paw pressure test relative to non-treated control; assay type: functional; procedure, shortened: as §3
Mus musculus [24] = experiment: Antihyperalgesic activity against streptozotocin-induced hyperalgesia in Swiss albino mouse […] assessed as licking latency time at 30 mg/kg, po after 30 mins by hot plate test (reference value: 9.7 +/- 0.8 secs); assay type: functional
Mus musculus [25] = experiment: Antihyperalgesic activity Swiss albino mouse […] assessed as licking latency time at 30 mg/kg, po after 45 mins by hot plate test (reference value: 17.1 +/- 0.71 secs); assay type: functional; procedure, shortened: as §1
Mus musculus [26] = experiment: Antihyperalgesic activity against streptozotocin-induced hyperalgesia in Swiss albino mouse […] assessed as licking latency time at 30 mg/kg, po after 45 mins by hot plate test (reference value: 9.7 +/- 0.8 secs); assay type: functional
Mus musculus [27] = experiment: Antihyperalgesic activity Swiss albino mouse […] assessed as licking latency time at 30 mg/kg, po after 15 mins by hot plate test (reference value: 17.1 +/- 0.71 secs); assay type: functional; procedure, shortened: as §1
Mus musculus [28] = experiment: Antihyperalgesic activity Swiss albino mouse […] assessed as licking latency time at 30 mg/kg, po after 60 mins by hot plate test (reference value: 17.1 +/- 0.71 secs); assay type: functional; procedure, shortened: as §1
Mus musculus [29] = experiment: Antihyperalgesic activity against streptozotocin-induced hyperalgesia in Swiss albino mouse […] assessed as licking latency time at 30 mg/kg, po after 15 mins by hot plate test (reference value: 9.7 +/- 0.8 secs); assay type: functional
[30] = Displacement of [3H]Ro151788 from GABA(A)/BzR in bovine cerebral cortex membrane; assay type: cell membranes, Bos taurus; procedure, shortened: as §4
Mus musculus [31] = experiment: Antihyperalgesic activity Swiss albino mouse […] assessed as licking latency time at 30 mg/kg, po after 30 mins by hot plate test (reference value: 17.1 +/- 0.71 secs); assay type: functional; procedure, shortened: as §1
Mus musculus [32] = experiment: Antihyperalgesic activity against streptozotocin-induced hyperalgesia in Swiss albino mouse […] assessed as licking latency time at 30 mg/kg, po after 60 mins by hot plate test (reference value: 9.7 +/- 0.8 secs); assay type: functional

CCCCCOc1ccc2c(c1)n1ncc(I)c1n[n+]2[O-]
Time (Mus musculus [1]): 17.5 s
Time (Mus musculus [2]): 9.1 s
Time (Mus musculus [3]): 9.2 s
Activity (Rattus norvegicus [4]): 61.3 g
Activity (Mus musculus [5]): inactive
Activity (Rattus norvegicus [6]): 57.4 g
Activity (Rattus norvegicus [7]): 61.2 g
Time (Mus musculus [8]): 10.4 s
Activity (Mus musculus [9]): 0%
Time (Mus musculus [10]): 16.7 s
Activity (Rattus norvegicus [11]): 35.6 g
Activity (Rattus norvegicus [12]): 57.3 g
inhibition (Bos taurus): > 80%
Activity (Rattus norvegicus [13]): 34.2 g
Activity (Rattus norvegicus [14]): 33.9 g
Activity (Rattus norvegicus [15]): 39.2 g
Activity (Rattus norvegicus [16]): 60.5 g
Time (Mus musculus [17]): 17.1 s
Activity (Mus musculus [18]): Active
Activity (Rattus norvegicus [19]): 63.1 g
Activity (Rattus norvegicus [20]): 38.4 g
Time (Mus musculus [21]): 18.3 s
Time (Mus musculus [22]): 9.8 s
Activity (Rattus norvegicus [23]): 37.5 g

Cc1cnn2c1n[n+]([O-])c1ccc(NCc3ccccc3)cc12
Time (Mus musculus [24]): 11.3 s
Time (Mus musculus [25]): 18.3 s
Time (Mus musculus [26]): 10.2 s
Activity (Mus musculus [5]): inactive
Activity (Rattus norvegicus [7]): 63.2 g
Activity (Mus musculus [9]): 10%
Time (Mus musculus [27]): 6.8 s
Activity (Rattus norvegicus [11]): 27.4 g
Activity (Rattus norvegicus [12]): 61.5 g
Time (Mus musculus [28]): 17.8 s
inhibition (Bos taurus): > 80%
Time (Mus musculus [29]): 9.6 s
Activity (Rattus norvegicus [13]): 28.5 g
Ki [30]: 2.58 nM
Activity (Mus musculus [18]): Active
Activity (Rattus norvegicus [19]): 62.5 g
Time (Mus musculus [31]): 18.2 s
Activity (Rattus norvegicus [23]): 27 g
Time (Mus musculus [32]): 11.7 s
